In ChEMBL document CHEMBL4706700, “Oxa-adamantyl cannabinoids” (Bioorg Med Chem Lett, 2021):
pEC50, pKi: −log10 of the molar value. Calls of active or inactive are those of the source. No cut-off for these calls is given here.

Tests used:
[1] = molecular target: Cannabinoid receptor 1 (Rattus norvegicus) (UniProt P20272); test: Agonist activity at rat CB1 receptor expressed in HEK293 cells assessed as inhibition of forskolin-stimulated cAMP level stimulated for 30 mins followed by Eu-cAMP tracer addition and measured after 60 mins relative to control; format: functional, cell-based; conditions: filed as agonist, time 90.0 min
Cannabinoid receptor 1 (Rattus norvegicus), sequence (P20272 whole entry): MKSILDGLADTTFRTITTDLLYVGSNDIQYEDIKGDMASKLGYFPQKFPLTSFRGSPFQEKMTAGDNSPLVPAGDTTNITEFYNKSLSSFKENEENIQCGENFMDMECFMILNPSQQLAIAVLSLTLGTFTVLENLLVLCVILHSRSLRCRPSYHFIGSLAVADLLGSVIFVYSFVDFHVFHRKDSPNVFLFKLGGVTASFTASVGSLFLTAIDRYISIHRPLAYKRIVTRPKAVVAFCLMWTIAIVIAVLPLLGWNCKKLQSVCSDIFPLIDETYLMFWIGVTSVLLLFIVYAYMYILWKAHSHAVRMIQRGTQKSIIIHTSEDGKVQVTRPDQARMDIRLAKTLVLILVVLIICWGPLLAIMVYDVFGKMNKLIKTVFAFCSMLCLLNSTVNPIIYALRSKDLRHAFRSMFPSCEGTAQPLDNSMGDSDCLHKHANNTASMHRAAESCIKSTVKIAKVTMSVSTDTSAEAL
Summary of the method: (§1)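 cAMP accumulation stimulated by forskolin, in HEK293 cells expressing rCB1 or hCB2. Forskolin-stimulated level set to 100%. EC50 obtained by nonlinear regression. […] Values are the average of two independent experiments, each run in triplicate.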

[2] = molecular target: Cannabinoid receptor 1 (Rattus norvegicus) (UniProt P20272); test: Agonist activity at rat CB1 receptor expressed in HEK293 cells assessed as inhibition of forskolin-stimulated cAMP level stimulated for 30 mins followed by Eu-cAMP tracer addition and measured after 60 mins; format: functional, cell-based; conditions: filed as agonist, time 90.0 min; summary of the method: as §1
Cannabinoid receptor 1 [3] = molecular target: T1, Cannabinoid receptor 1 (Rattus norvegicus, UniProt P20272); test: Agonist activity at rat […] CB1 receptor assessed as decrease in forskolin-stimulated cAMP level stimulated for 30 mins followed by Eu-cAMP tracer addition and measured after 60 mins; format: functional
T1 sequence (P20272 whole entry): as above

Cannabinoid receptor 1 [4] = molecular target: T1, Cannabinoid receptor 1; test: Displacement of [3H]CP55940 from rat brain CB1 receptor by scintillation counting method; format: tissue-based
Summary of the method: (§2)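 Competition binding with [3H]CP-55,940. Receptor source is rat brain membranes (CB1) or membranes from HEK293 cells expressing mouse or human CB2. Ki from competition curves by nonlinear regression. Ki is the mean of three independent experiments, each in triplicate.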

Cannabinoid receptor 2 [5] = molecular target: T2, Cannabinoid receptor 2 (Homo sapiens, UniProt P34972); test: Agonist activity at human CB2 receptor expressed in HEK293 cells assessed as decrease in forskolin-stimulated cAMP level up to 2.3 uM stimulated for 30 mins followed by Eu-cAMP tracer addition and measured after 60 mins; format: functional, cell-based; conditions: dose microM <=2.3, time 90.0 min; summary of the method: as §1
T2 sequence (P34972 whole entry): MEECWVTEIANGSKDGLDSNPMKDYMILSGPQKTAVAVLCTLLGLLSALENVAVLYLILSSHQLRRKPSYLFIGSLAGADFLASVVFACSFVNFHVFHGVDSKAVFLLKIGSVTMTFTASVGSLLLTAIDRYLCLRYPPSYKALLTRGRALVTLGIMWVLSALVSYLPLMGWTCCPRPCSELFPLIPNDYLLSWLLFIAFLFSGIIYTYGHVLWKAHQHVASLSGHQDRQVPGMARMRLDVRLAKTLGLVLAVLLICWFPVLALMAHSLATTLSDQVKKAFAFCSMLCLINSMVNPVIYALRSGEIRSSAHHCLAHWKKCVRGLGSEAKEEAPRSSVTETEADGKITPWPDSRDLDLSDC

Cannabinoid receptor 2 [6] = molecular target: Cannabinoid receptor 2 (Mus musculus, UniProt P47936); test: Displacement of [3H]CP55940 from mouse CB2 receptor expressed in HEK293 cell membrane by scintillation counting method; format: cell membranes; summary of the method: as §2
Cannabinoid receptor 2 (Mus musculus, UniProt P47936), sequence (P47936 whole entry): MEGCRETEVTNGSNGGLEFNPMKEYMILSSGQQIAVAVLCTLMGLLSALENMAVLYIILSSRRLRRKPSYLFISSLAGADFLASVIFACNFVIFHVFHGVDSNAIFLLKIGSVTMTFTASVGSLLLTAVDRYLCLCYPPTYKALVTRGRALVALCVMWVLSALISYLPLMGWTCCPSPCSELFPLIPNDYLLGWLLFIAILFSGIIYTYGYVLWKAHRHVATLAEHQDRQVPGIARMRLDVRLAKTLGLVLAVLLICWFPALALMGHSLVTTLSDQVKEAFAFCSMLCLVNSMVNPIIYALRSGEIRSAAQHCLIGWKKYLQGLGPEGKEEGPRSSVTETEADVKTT

Cannabinoid receptor 2 [7] = molecular target: T2, Cannabinoid receptor 2; test: Displacement of [3H]CP55940 from human CB2 receptor expressed in HEK293 cell membrane by scintillation counting method; format: cell membranes
Summary of the method: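 Receptor source is rat brain membranes (CB1) or membranes from HEK293 cells expressing mouse or human CB2. Ki from competition curves by nonlinear regression. Ki is the mean of three independent experiments, each in triplicate.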

[8] = Selectivity ratio of Ki for displacement of [3H]CP55940 from human CB2 receptor expressed in HEK293 cells to Ki for displacement of [3H]CP55940 from mouse CB2 receptor expressed in HEK293 cells; format: cell-based
Cannabinoid receptor 2 [9] = molecular target: T2, Cannabinoid receptor 2; test: Irreversible binding affinity to human CB2 receptor expressed in HEK293 cells assessed as inhibition of [3H]CP55940 binding to receptor at 10 fold Ki by saturation curve assay relative to control; format: cell-based
Summary of the method: (§3)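 Rat brain CB1 or HEK293 hCB2 membranes pretreated with the isothiocyanate ligand, then run in [3H]CP-55,940 saturation binding. Controls were processed in parallel without ligand. Percent covalent labeling = [Bmax(control) − Bmax(ligand)]/Bmax(control). At least two independent experiments in triplicate; mean ± SEM.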

[10] = molecular target: Cannabinoid receptor 1 (Rattus norvegicus) (UniProt P20272); test: Irreversible binding affinity to rat brain CB1 receptor assessed as inhibition of [3H]CP55940 binding to receptor at 10 fold Ki by saturation curve assay relative to control; format: tissue-based; conditions: filed as agonist; summary of the method: as §3

Row | SMILES | Emax [1] [%] | inhibition [2] | pEC50 (Cannabinoid receptor 1 [3]) | pKi (Cannabinoid receptor 1 [4]) | Activity (Cannabinoid receptor 2 [5]) | pKi (Cannabinoid receptor 2 [6]) | pKi (Cannabinoid receptor 2 [7]) | Ratio Ki [8] | Bmax (Cannabinoid receptor 2 [9]) [%] | Bmax [10] [%]
1 | CC1(C)Oc2cc(C34CC5CC(CC(CN=[N+]=[N-])(C5)O3)C4)cc(O)c2[C@@H]2C[C@H](O)CC[C@H]21 | 87 | Dose-dependent effect | 8.51 | 8.64 | inactive | 8.57 | 8.51 |  |  | 
2 | CC1(C)Oc2cc(C34CC5CC(CC(C#N)(C5)O3)C4)cc(O)c2[C@@H]2C[C@H](O)CC[C@H]21 |  |  |  | 7.58 |  | 8.80 | 7.50 | 20 |  | 
3 | CC1(C)Oc2cc(C34CC5CC(CC(CN=C=S)(C5)O3)C4)cc(O)c2[C@@H]2C[C@H](CO)CC[C@H]21 | 94 | Dose-dependent effect | 9.05 | 8.08 | inactive | 8.18 | 8.33 |  |  | 
4 | CC1(C)Oc2cc(C34CC5CC(CC(CN=[N+]=[N-])(C5)O3)C4)cc(O)c2[C@@H]2C[C@H](CO)CC[C@H]21 | 93 | Dose-dependent effect | 9.05 | 8.70 | inactive | 9.15 | 8.66 |  |  | 
5 | CCCCCCC(C)(C)c1ccc([C@@H]2C[C@H](O)CC[C@H]2CCCO)c(O)c1 |  | Dose-dependent effect |  |  |  |  |  |  |  | 
6 | CC1(C)Oc2cc(C34CC5CC(CC(C(N)=O)(C5)O3)C4)cc(O)c2[C@@H]2C[C@H](CO)CC[C@H]21 |  |  |  | 7.97 |  | 7.46 | 7.04 |  |  | 
7 | CC1(C)Oc2cc(C34CC5CC(CC(C(N)=O)(C5)O3)C4)cc(O)c2[C@@H]2C[C@H](O)CC[C@H]21 |  |  |  | 7.54 |  | 6.06 | 6.43 |  |  | 
8 | CC1(C)Oc2cc(C34CC5CC(CC(CN=C=S)(C5)O3)C4)cc(O)c2[C@@H]2C[C@H](O)CC[C@H]21 | 88 | Dose-dependent effect | 9.10 | 8.32 | inactive | 8.02 | 8.44 |  | 32 | 65
